Measurements as given in ChEMBL document CHEMBL1142293, “Thiol-based angiotensin-converting enzyme 2 inhibitors: P1 modifications for the exploration of the S1 subsite” (Bioorg Med Chem Lett, 2008).

What was measured:
Settings in all cases: read-out: Ki app
[1] = target: Angiotensin-converting enzyme (Homo sapiens, UniProt P12821); experiment: Inhibition of human recombinant ACE by fluorescence assay
Method in brief: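 Recombinant human ACE at 0.5 nM was incubated with 10 μM MCA-Ala-Ser-Asp-Lys-Dap(DNP)-OH substrate. Buffer was 1 μM Zn(OAc)2, 100 μM TCEP reducing agent, 50 mM Hepes, 300 μM CHAPS and 300 mM NaCl, pH 7.5. Inhibitor was pre-incubated before substrate was added. Fluorescence read-out gave apparent Ki.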

[2] = target: Angiotensin-converting enzyme 2 (Homo sapiens, UniProt Q9BYF1); experiment: Inhibition of human recombinant ACE2 by fluorescence assay
Angiotensin-converting enzyme 2, sequence (Q9BYF1 whole entry): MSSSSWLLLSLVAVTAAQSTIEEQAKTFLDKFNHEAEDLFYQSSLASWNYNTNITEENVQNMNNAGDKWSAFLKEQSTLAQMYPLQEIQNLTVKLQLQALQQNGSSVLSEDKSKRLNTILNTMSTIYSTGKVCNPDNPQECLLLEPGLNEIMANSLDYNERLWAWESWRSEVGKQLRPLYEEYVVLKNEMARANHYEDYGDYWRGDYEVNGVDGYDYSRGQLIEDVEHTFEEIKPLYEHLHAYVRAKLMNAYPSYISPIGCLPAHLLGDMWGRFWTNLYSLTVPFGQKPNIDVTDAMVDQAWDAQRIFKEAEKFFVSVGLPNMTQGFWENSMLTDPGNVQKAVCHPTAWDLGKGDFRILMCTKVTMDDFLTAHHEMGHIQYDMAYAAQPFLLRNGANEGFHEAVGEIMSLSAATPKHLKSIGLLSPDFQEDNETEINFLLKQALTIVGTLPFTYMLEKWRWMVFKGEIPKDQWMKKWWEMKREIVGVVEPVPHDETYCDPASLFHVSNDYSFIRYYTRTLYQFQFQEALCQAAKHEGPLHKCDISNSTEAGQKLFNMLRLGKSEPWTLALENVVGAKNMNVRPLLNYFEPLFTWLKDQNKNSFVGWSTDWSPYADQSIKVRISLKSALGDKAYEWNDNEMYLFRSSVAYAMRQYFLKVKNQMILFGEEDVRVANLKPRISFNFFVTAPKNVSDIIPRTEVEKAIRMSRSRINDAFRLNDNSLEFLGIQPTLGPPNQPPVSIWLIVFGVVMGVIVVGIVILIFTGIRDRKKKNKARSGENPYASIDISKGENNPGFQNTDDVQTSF
Method in brief: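 Fluorescence assay with 0.4 nM recombinant human ACE2 and 30 μM MCA-Tyr-Val-Ala-Asp-Ala-Pro-Lys(DNP)-OH substrate. Pre-incubation with inhibitor preceded substrate addition. Apparent Ki was reported, with average %CV 45%. Thiols were diluted from 10 mM stocks in 50% aqueous acetonitrile just before assay.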

Neprilysin = Neprilysin (Homo sapiens, UniProt P08473); experiment: Inhibition of human recombinant NEP by fluorescence assay
Neprilysin, sequence (P08473 whole entry): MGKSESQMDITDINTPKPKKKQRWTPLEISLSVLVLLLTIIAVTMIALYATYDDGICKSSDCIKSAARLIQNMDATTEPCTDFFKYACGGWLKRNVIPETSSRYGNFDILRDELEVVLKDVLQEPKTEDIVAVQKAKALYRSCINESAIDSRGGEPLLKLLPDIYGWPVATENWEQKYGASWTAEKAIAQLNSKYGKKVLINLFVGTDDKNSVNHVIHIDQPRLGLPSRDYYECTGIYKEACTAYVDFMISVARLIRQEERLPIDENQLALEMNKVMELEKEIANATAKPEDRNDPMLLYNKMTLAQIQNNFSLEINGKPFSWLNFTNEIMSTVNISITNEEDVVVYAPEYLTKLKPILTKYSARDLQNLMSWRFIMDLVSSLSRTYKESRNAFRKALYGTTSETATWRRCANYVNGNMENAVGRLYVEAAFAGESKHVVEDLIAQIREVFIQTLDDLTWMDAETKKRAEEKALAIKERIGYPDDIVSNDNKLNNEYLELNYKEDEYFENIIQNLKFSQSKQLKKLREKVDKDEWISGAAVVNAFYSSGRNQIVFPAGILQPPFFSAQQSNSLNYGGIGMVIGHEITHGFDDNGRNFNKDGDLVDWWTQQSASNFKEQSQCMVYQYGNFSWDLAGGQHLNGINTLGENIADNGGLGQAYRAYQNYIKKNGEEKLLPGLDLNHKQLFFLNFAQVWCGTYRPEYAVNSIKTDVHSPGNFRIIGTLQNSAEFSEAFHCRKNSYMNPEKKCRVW
Method in brief: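 Recombinant human NEP at 0.15 nM was assayed with 2 μM FAM-[…]TAMRA)-NH2 substrate. Inhibitor was pre-incubated, then substrate added. Fluorescence gave Ki App, with average %CV 43%.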

Carboxypeptidase A1 = target: T1, Carboxypeptidase A1 (Homo sapiens, UniProt P15085); experiment: Inhibition of human recombinant carboxy peptidase A1 by fluorescence assay
T1 sequence (P15085 whole entry): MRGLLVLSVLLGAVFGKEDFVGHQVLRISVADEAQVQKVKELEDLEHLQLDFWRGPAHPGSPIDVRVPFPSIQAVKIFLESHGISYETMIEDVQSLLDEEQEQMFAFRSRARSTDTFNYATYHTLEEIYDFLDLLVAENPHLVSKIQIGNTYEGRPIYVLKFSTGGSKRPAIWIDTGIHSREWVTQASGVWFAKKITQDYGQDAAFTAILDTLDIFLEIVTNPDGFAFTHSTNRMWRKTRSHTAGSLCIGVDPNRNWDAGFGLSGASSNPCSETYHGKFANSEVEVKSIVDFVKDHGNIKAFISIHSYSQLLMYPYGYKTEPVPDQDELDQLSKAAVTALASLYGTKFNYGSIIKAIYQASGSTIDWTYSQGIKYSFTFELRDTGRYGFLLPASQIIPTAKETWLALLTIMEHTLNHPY

Angiotensin-converting enzyme, sequence (P12821 whole entry): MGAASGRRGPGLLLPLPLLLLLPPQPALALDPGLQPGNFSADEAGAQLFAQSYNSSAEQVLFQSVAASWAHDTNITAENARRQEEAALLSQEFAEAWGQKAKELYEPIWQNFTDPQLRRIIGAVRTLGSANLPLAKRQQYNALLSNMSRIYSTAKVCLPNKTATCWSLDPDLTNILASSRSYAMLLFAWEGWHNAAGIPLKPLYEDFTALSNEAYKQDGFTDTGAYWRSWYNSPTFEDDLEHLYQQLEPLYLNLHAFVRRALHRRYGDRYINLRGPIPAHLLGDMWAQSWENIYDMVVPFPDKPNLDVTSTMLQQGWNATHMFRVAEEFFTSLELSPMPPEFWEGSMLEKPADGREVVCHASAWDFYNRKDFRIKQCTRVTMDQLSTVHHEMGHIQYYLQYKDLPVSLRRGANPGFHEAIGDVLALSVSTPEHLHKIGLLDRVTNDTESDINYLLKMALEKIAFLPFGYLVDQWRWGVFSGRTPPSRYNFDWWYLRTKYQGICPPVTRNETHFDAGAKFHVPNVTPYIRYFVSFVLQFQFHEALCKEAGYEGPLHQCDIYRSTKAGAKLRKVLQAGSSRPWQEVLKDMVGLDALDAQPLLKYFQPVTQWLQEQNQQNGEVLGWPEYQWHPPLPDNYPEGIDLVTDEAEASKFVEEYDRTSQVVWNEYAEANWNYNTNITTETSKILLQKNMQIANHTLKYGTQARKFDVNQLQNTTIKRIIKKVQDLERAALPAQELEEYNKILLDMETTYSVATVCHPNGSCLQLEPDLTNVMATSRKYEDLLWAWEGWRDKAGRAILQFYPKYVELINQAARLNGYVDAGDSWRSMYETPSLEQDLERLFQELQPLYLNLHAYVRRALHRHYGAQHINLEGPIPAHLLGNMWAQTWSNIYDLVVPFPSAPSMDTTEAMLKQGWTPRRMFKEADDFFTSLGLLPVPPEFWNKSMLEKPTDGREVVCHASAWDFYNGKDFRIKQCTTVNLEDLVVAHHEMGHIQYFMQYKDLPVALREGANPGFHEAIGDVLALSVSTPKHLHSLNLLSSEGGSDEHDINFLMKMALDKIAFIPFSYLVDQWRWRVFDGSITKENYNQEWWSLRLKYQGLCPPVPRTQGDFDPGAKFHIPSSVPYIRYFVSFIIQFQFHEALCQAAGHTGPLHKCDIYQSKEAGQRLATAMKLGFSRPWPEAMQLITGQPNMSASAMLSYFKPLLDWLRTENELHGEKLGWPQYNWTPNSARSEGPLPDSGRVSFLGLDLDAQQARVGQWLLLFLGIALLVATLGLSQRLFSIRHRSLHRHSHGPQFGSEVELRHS

Row | Structure (SMILES) | Ki [1] [nM] | Ki [2] [nM] | Ki (Neprilysin) [nM] | Ki (Carboxypeptidase A1) [nM]
1 | O=C(N[C@@H](Cc1ccc(-c2ccccc2)cc1)C(=O)O)[C@H](S)Cc1ccccc1 | 520 | 1400 | 1.3 | 310
2 | CC[C@@H](C)[C@H](S)C(=O)N[C@@H](Cc1ccc(-c2ccccc2)cc1)C(=O)O | 490 | 1.5 | 27 | 11000
3 | O=C(O)[C@H](Cc1ccc(-c2ccccc2)cc1)NC(=O)[C@@H](S)C1CCCCC1 | 13000 | 65 | 1300 | 12000
4 | O=C(O)[C@H](Cc1ccc(-c2ccccc2)cc1)NC(=O)[C@@H](S)C1CCC1 | 620 | 2.4 | 5.4 | 12000
5 | CCCC[C@H](S)C(=O)N[C@@H](Cc1ccc(-c2ccccc2)cc1)C(=O)O | 9.3 | 1.8 | 1.2 | 8900
6 | CC[C@H](S)C(=O)N[C@@H](Cc1ccc(-c2ccccc2)cc1)C(=O)O | 8.6 | 1.4 | 0.8 | 9300
7 | C[C@H](S)C(=O)N[C@@H](Cc1ccc(-c2ccccc2)cc1)C(=O)O | 21 | 6.9 | 23 | 14000
8 | O=C(CS)N[C@@H](Cc1ccc(-c2ccccc2)cc1)C(=O)O | 16 | 320 | 13 | 1700
9 | CC[C@H](C)[C@H](S)C(=O)N[C@@H](Cc1ccc(-c2ccccc2)cc1)C(=O)O | 200 | 1.6 | 2.4 | 15000
10 | CC(C)[C@H](S)C(=O)N[C@@H](Cc1ccc(-c2ccccc2)cc1)C(=O)O | 200 | 1.5 | 13 | 17000
11 | CC(C)(C)C[C@H](S)C(=O)N[C@@H](Cc1ccc(-c2ccccc2)cc1)C(=O)O | 2700 | 7.1 | 2.6 | 22000
12 | O=C(O)[C@H](Cc1ccc(-c2ccccc2)cc1)NC(=O)[C@@H](S)CC1CCCCC1 | 840 | 420 | 130 | 17000
13 | CC(C)C[C@H](S)C(=O)N[C@@H](Cc1ccc(-c2ccccc2)cc1)C(=O)O | 3.2 | 1.4 | 0.28 | 11000
14 | O=C(O)[C@H](Cc1ccc(-c2ccccc2)cc1)NC(=O)[C@@H](S)Cc1ccc2ccccc2c1 | 210 | 550 | 140 | 32000
15 | O=C(O)[C@H](Cc1ccc(-c2ccccc2)cc1)NC(=O)[C@@H](S)Cc1ccccc1 | 30 | 86 | 1.1 | 1200
16 | O=C(O)[C@H](Cc1ccc(-c2ccccc2)cc1)NC(=O)[C@@H](S)CCc1ccccc1 | 93 | 860 | 2.6 | 5000
17 | CC(C)(S)C(=O)N[C@@H](Cc1ccc(-c2ccccc2)cc1)C(=O)O | 3400 | 2300 | 730 | 
18 | O=C(O)[C@H](Cc1ccc(-c2ccccc2)cc1)NC(=O)[C@@H](S)C1CCCC1 | 700 | 1.8 | 38 | 12000
19 | O=C(O)[C@H](Cc1ccc(-c2ccccc2)cc1)NC(=O)[C@@H](S)c1ccccc1 | > 10000 | 84 | 410 | 
